Results of several laboratories.
Target: Dual specificity mitogen-activated protein kinase kinase 6 (MAP2K6, Homo sapiens, UniProt P52564)
Sequence (P52564 1-334, as in one of the studies): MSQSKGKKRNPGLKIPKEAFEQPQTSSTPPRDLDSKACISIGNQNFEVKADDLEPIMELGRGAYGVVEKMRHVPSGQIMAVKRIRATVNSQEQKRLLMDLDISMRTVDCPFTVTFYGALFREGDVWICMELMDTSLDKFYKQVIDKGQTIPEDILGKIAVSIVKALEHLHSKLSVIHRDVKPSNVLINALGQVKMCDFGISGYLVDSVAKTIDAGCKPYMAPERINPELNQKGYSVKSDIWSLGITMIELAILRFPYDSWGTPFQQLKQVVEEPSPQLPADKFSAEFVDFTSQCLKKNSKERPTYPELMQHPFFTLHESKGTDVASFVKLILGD

Structure (SMILES) | effect on | technique | tested at | remaining binding
CO[C@@H](C)c1c(Nc2ccc([C@@H](N(C)C(=O)C3CCS(=O)(=O)CC3)C(F)(F)F)cc2)cnc2cc(Cl)nn12 | cell-free assay | competition with immobilised ligand | 1 µM | 92%
CN(CCCC(F)(F)F)c1nccc(-c2cnn3ncccc23)n1 | binding |  | 1 µM | 100%
Nc1ncc2c(n1)-c1c([nH]c3ccc(C#CC4CC4)cc13)CCCC2 | binding | competition with immobilised ligand | 1 µM | 100%
CC1=C(C#N)[C@@H](c2ccc3[nH]nc(C)c3c2)C(C#N)=C(c2ccc(Cl)cc2)N1 | cell-free assay | competition with immobilised ligand | 1 µM | 100%
CNC(=O)[C@@]12C[C@@H]1[C@@H](n1cnc3c(NC)nc(C#Cc4ccc(Cl)s4)nc31)[C@H](O)[C@@H]2O | binding | competition with immobilised ligand | 10 µM | 17%
O=C(NCCCN1CCOCC1)c1ccc(Nc2ncc(Cl)c(-c3ccc(Cl)s3)n2)cc1 | binding | competition with immobilised ligand | 1 µM | 87%
CN(c1nccc(-c2cnn3ncccc23)n1)C1CC1 | binding |  | 1 µM | 100%
Cn1nc(C(=O)NCc2ccc(C(=O)O)cc2)cc1-c1ccc2[nH]ccc2c1 | cell-free assay | competition with immobilised ligand | 0.1 µM | 100%
O=C(NCCCN1CCOCC1)c1ccc(Nc2nccc(-c3cc4ccccc4s3)n2)cc1 | binding | competition with immobilised ligand | 1 µM | 76%
CNC(=O)[C@@H]1CC[C@@H](n2c(-c3ccc4cnccc4c3)nc3ccc(C(=O)NCc4cccc(C(N)=O)c4)cc32)C1 | binding | competition with immobilised ligand | 1 µM | 100%
Cc1cnc(Nc2ccc(C(=O)N3CCC(N4CCCC4)CC3)cc2)nc1-c1cc2ccccc2s1 | binding | competition with immobilised ligand | 1 µM | 30%
N[C@@H]1CCN(c2nccc(-c3cnn4ncccc34)n2)C1 | binding |  | 1 µM | 100%
Cc1c(C(=O)O)cc(-c2ccc(C3CCNCC3)cc2)c2ccc(-c3ccc(C(F)(F)F)cc3)cc12 | binding | competition with immobilised ligand | 1 µM | 100%
CCN1CCN(Cc2ccc(C(=O)Nc3ccc(C)c(Oc4ccc5c(c4)CC(=O)N5)c3)cc2C(F)(F)F)CC1 | binding | competition with immobilised ligand | 1 µM | 100%
COc1cnc(Nc2cccc(S(N)(=O)=O)c2)nc1N1CCN(c2ccccc2)C(=O)C1 | binding | competition with immobilised ligand | 1 µM | 100%
CS(=O)(=O)N1CCCC(NC(=O)[C@H](CCC2CCCCC2)NC(=O)c2ccc(CNC(=O)c3cnc4ccccn34)cc2)C1 (stereo partly drawn) | cell-free assay | competition with immobilised ligand | 0.1 µM | 72%
COc1ccnn2ncc(-c3ccnc(N(C)C)n3)c12 | binding |  | 1 µM | 100%
O=C(NCC1CCOCC1)c1n[nH]cc1NC(=O)c1c(F)cccc1F | binding | competition with immobilised ligand | 1 µM | 95%
C[C@@H]1CCN(c2nccc(-c3cnn4ncccc34)n2)C1 | binding |  | 1 µM | 100%
CS(=O)(=O)N1CCCC(NC(=O)[C@H](CCC2CCCCC2)NC(=O)c2ccc(CNc3ncnc4c3nnn4-c3ccccc3)cc2)C1 (stereo partly drawn) | cell-free assay | competition with immobilised ligand | 0.1 µM | 67%
F[C@@H]1CCN(c2nccc(-c3cnn4ncccc34)n2)C1 | binding |  | 1 µM | 100%
CCC(=O)N[C@@H]1CC[C@H](C(=O)N(C)c2ccc(-c3nc4ccccc4o3)cc2)C1 | cell-free assay | competition with immobilised ligand | 1 µM | 100%
CN(C)c1ncc(F)c(-c2cnn3ncccc23)n1 | binding |  | 1 µM | 100%
FC(F)(F)Oc1cccc(-c2cnc3ccc(-c4ccncc4)nn23)c1 | cell-free assay | competition with immobilised ligand | 5 µM | 84%
